Results taken from ChEMBL document CHEMBL3352570, “ST7612AA1, a thioacetate-ω(γ-lactam carboxamide) derivative selected from a novel generation of oral HDAC inhibitors” (J Med Chem, 2014).
pIC50: −log10 of the molar value. The source made the active and inactive calls. No cut-off for these calls is given here.

What was measured:
Histone deacetylase 11 = molecular target: T1, Histone deacetylase 11 (Homo sapiens, UniProt Q96DB2); assay: Inhibition of HDAC11 (unknown origin) using fluorogenic tetrapeptide RHKK(Ac) substrate by fluorescence assay
T1 sequence (Q96DB2 whole entry): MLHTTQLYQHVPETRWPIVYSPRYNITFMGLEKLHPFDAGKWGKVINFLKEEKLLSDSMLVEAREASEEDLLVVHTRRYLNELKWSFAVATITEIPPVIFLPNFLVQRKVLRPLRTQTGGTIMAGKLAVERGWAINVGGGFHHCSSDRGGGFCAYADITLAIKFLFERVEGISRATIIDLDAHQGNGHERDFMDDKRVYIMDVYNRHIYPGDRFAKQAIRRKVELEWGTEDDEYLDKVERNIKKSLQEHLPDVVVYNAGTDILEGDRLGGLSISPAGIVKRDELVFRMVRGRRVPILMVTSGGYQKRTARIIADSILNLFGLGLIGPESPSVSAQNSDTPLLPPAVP

Histone deacetylase 2 [1] = molecular target: T2, Histone deacetylase 2 (Homo sapiens, UniProt Q92769); assay: Inhibition of HDAC2 (unknown origin) using fluorogenic tetrapeptide RHKK(Ac) substrate at <50 uM by fluorescence assay
How it was run: (§1)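 Fluorogenic assay with the tetrapeptide RHKK(Ac) substrate (p53 residues 379–382) at 50 μM.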

[2] = molecular target: T3, Protein deacetylase HDAC6 (Homo sapiens, UniProt Q9UBN7); assay: Inhibition of HDAC6 (unknown origin) using fluorogenic tetrapeptide RHKK(Ac) substrate by fluorescence assay
T3 sequence (Q9UBN7 whole entry): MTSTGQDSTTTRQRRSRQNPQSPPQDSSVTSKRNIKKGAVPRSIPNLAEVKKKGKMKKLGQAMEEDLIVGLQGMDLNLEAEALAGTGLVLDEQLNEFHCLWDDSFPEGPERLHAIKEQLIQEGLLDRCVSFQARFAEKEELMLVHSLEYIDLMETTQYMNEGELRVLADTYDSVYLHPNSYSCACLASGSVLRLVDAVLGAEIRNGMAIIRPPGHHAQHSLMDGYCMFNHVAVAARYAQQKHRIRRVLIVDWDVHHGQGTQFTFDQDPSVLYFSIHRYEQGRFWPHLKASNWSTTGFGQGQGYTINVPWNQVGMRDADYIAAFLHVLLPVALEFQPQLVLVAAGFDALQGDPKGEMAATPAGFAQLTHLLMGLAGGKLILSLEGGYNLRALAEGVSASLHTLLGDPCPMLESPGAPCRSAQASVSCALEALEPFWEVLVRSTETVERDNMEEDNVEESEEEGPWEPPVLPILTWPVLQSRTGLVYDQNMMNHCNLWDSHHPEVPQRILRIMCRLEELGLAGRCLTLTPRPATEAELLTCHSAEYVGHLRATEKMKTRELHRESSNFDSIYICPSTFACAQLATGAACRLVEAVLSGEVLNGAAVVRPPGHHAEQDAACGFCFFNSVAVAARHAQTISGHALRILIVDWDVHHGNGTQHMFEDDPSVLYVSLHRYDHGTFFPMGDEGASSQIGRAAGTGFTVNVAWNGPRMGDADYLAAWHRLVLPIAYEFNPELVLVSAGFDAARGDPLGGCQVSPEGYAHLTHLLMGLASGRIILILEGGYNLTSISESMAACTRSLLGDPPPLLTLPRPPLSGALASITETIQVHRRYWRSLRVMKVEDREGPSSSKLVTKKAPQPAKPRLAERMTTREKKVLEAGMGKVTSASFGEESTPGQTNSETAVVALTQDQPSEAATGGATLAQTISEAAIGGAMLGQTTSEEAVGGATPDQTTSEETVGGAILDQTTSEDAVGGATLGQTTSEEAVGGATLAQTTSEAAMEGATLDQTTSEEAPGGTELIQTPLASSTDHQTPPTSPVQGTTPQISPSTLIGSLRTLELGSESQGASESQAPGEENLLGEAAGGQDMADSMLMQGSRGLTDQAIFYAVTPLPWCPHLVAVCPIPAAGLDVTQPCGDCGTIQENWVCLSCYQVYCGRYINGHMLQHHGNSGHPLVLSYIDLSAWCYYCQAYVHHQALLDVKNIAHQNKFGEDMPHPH

Histone deacetylase 8 = molecular target: T4, Histone deacetylase 8 (Homo sapiens, UniProt Q9BY41); assay: Inhibition of HDAC8 (unknown origin) using fluorogenic tetrapeptide RHK(Ac)K(Ac) substrate by fluorescence assay
T4 sequence (Q9BY41 whole entry): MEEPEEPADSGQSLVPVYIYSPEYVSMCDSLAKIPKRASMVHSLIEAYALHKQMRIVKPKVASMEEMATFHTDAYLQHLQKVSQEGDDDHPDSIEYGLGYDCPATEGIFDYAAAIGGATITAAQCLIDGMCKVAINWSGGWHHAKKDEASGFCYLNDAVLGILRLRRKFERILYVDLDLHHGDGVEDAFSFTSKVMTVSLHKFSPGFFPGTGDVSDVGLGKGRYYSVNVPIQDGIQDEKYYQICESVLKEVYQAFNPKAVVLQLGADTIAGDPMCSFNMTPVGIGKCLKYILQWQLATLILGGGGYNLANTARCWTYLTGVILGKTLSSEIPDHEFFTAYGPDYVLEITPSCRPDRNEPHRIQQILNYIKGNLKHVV

Histone deacetylase 1 [3] = molecular target: T5, Histone deacetylase 1 (Homo sapiens, UniProt Q13547); assay: Inhibition of HDAC1 (unknown origin) using fluorogenic tetrapeptide RHKK(Ac) substrate at <50 uM by fluorescence assay; how it was run: as §1
[4] = molecular target: T6, Polyamine deacetylase HDAC10 (Homo sapiens, UniProt Q969S8); assay: Inhibition of HDAC10 (unknown origin) using fluorogenic tetrapeptide RHKK(Ac) substrate by fluorescence assay
T6 sequence (Q969S8 whole entry): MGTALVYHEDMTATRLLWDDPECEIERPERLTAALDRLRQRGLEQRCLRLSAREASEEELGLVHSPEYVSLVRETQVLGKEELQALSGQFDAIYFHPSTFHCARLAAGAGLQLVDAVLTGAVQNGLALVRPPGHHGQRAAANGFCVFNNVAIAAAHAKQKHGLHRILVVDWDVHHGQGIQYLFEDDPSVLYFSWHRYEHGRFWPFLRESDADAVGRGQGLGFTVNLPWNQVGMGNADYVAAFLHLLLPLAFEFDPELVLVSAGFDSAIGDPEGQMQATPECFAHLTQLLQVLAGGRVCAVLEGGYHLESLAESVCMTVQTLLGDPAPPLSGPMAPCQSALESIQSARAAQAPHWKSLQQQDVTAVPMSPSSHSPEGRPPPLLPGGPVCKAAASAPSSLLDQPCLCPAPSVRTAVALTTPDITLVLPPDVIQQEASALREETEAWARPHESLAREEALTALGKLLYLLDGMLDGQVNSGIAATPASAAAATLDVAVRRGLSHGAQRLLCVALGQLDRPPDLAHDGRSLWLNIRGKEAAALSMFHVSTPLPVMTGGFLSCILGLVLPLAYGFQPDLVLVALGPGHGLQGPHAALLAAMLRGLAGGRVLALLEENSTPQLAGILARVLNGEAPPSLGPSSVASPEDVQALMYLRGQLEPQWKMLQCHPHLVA

Histone deacetylase 3 [5] = molecular target: T7, Histone deacetylase 3 (Homo sapiens, UniProt O15379); assay: Inhibition of HDAC3 (unknown origin) using fluorogenic tetrapeptide RHKK(Ac) substrate at <50 uM by fluorescence assay; how it was run: as §1
[6] = molecular target: T8, Histone deacetylase 8 (Homo sapiens) (UniProt Q9BY41); assay: Inhibition of HDAC8 (unknown origin) using fluorogenic tetrapeptide RHK(Ac)K(Ac) substrate at <50 uM by fluorescence assay
T8 sequence (whole entry): T4 sequence (Q9BY41 whole entry)
How it was run: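 The HDAC8 assay used the diacetylated fluorogenic substrate RHK(Ac)K(Ac) at 50 μM.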

Histone deacetylase 3 [7] = molecular target: T7, Histone deacetylase 3; assay: Inhibition of HDAC3 (unknown origin) using fluorogenic tetrapeptide RHKK(Ac) substrate by fluorescence assay
[8] = molecular target: T9, Polyamine deacetylase HDAC10 (Homo sapiens) (UniProt Q969S8); assay: Inhibition of HDAC10 (unknown origin) using fluorogenic tetrapeptide RHKK(Ac) substrate at <50 uM by fluorescence assay; how it was run: as §1
T9 sequence (whole entry): T6 sequence (Q969S8 whole entry)

NCI-H460 = assay: Cytotoxicity against human NCI-H460 cells after 24 hrs by SRB assay; assay type: functional, cell-based; details: NCI-H460, 24 h
How it was run: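 NCI-H460 cells were grown in RPMI-1640 with L-glutamine, 10% heat-inactivated FCS and 50 μg/mL gentamicin. Cells were seeded at about 10% confluence and allowed to recover for 24 h. They were exposed to varying concentrations for 24 h, washed, then cultured a further 48 h. Surviving cells were measured by SRB. IC50 is the 50% reduction in cell number versus vehicle, from dose–response curve fitting; means of at least three experiments.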

Histone deacetylase 2 [9] = molecular target: T2, Histone deacetylase 2; assay: Inhibition of HDAC2 (unknown origin) using fluorogenic tetrapeptide RHKK(Ac) substrate by fluorescence assay
Histone deacetylase 1 [10] = molecular target: T5, Histone deacetylase 1; assay: Inhibition of HDAC1 (unknown origin) using fluorogenic tetrapeptide RHKK(Ac) substrate by fluorescence assay
Histone deacetylase [11] = assay: Inhibition of HDAC-mediated tubulin deacetylation in human NCI-H460 cells after 3 hrs by Western blot analysis; assay type: cell-based
How it was run: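 Cells (NCI-H460) were treated for 3 h with graded concentrations. The cytoplasmic fraction was collected after HNB/1% NP-40 lysis and centrifugation of nuclei at 2000g. This fraction was resolved by SDS-PAGE and probed for acetylated α-tubulin against α-tubulin and β-actin. Bands were detected by ECL and quantified by densitometry after normalization; IC50 fitted; means of at least two experiments.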

[12] = Cytotoxicity against human HCT116 cells after 24 hrs by SRB assay; assay type: functional, cell-based; details: HCT-116, 24 h
How it was run: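 HCT116 cells were cultured in McCoy's 5A with L-glutamine, 10% heat-inactivated FCS and 50 μg/mL gentamicin. After seeding at about 10% confluence and a 24 h recovery, they received drug for 24 h. Drug was washed out and cells were incubated 48 h more before SRB staining. IC50 is the 50% cell-number reduction versus vehicle, from fitted dose–response curves; means of at least two experiments.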

Histone deacetylase [13] = assay: Inhibition of HDAC-mediated histone H4 deacetylation in human NCI-H460 cells after 3 hrs by Western blot analysis; assay type: cell-based
How it was run: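 NCI-H460 cells were plated the day before and treated 3 h across a dose range. Cells were washed with DPBS containing 5 mM NaB and lysed in HNB buffer with 1% NP-40. Histones were acid-extracted from nuclei with 0.4 equiv/L H2SO4 and precipitated with acetone. Blots were probed for acetyl-H4 against total H4. Read-out was ECL and densitometry after normalization; IC50 fitted; means of at least two experiments.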

T7 sequence (O15379 whole entry): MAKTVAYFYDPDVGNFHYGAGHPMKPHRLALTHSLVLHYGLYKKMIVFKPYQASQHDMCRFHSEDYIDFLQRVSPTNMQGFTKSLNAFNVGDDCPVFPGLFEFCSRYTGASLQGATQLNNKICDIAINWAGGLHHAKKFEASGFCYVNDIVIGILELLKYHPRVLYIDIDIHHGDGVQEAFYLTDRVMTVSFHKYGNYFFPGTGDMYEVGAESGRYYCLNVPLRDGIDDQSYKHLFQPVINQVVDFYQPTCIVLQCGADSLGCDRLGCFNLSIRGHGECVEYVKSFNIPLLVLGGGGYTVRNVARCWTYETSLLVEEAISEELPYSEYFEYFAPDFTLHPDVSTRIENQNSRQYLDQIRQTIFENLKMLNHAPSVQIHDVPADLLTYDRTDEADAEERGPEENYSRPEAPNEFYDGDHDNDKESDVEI
T5 sequence (Q13547 whole entry): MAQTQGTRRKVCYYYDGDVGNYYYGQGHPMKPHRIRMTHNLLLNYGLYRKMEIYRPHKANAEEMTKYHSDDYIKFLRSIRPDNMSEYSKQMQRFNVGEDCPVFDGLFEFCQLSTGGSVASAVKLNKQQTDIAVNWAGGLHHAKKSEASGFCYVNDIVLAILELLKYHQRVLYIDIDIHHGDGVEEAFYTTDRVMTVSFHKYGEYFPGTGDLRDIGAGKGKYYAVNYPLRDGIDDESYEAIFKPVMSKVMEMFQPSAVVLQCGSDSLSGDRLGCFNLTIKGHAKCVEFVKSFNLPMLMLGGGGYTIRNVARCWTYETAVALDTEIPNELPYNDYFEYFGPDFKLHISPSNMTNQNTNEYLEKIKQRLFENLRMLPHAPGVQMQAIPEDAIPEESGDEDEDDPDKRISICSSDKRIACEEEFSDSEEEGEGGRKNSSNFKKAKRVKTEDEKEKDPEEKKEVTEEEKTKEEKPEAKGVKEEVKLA
T2 sequence (Q92769 whole entry, the tested form may be a part): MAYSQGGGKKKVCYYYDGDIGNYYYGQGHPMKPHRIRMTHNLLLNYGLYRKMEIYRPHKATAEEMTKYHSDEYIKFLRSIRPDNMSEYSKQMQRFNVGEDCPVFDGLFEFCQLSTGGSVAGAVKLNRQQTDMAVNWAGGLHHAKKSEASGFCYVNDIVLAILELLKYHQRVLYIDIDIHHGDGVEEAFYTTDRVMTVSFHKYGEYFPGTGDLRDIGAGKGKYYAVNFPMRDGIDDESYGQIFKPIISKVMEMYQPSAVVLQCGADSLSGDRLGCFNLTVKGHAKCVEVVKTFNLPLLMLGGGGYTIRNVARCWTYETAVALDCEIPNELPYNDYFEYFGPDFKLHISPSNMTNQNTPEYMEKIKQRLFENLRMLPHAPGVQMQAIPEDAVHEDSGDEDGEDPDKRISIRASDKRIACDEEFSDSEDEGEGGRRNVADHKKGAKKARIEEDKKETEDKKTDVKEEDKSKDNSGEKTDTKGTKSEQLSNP

Compound | pIC50 (Histone deacetylase 11) | pIC50 [2] | pIC50 (Histone deacetylase 8) | pIC50 [4] | pIC50 (Histone deacetylase 3 [7]) | pIC50 (Histone deacetylase 2 [9]) | pIC50 (Histone deacetylase 1 [10]) | pIC50 (NCI-H460) | further results
CC(=O)SCCCCC[C@H](NC(=O)[C@H]1CCCC(=O)N1)C(=O)Nc1ccccc1 |  |  |  |  |  |  |  | 7.00 | 
CC(=O)SCCCCC[C@H](NC(=O)[C@H]1CCC(=O)N1)C(=O)Nc1cccc(C)c1 |  |  |  |  |  |  |  | 7.40 | 
CC(=O)SCCCCC[C@H](NC(=O)[C@@H]1CCC(=O)N1)C(=O)Nc1cccc(C)c1 |  |  |  |  |  |  |  | 7.22 | 
CC(=O)SCCCCC[C@H](NC(=O)[C@@H]1CC(=O)N1)C(=O)Nc1ccccc1 |  |  |  |  |  |  |  | 7.30 | IC50 (Histone deacetylase [11]): 0.05 µM; pIC50 [12]: 7.07; IC50 (Histone deacetylase [13]): 0.031 µM
O=C1NC[C@H](c2ccccc2)[C@@H]1C(=O)N[C@@H](CCCCCS)C(=O)Nc1ccccc1 | 7.89 | 8.40 | 6.51 | 7.85 | 8.05 | 6.77 | 7.49 |  | 

Second part, led by results:

pIC50 (Histone deacetylase 11) | pIC50 [2] | pIC50 (Histone deacetylase 8) | pIC50 [4] | pIC50 (Histone deacetylase 3 [7]) | pIC50 (Histone deacetylase 2 [9]) | pIC50 (Histone deacetylase 1 [10]) | Compound | pIC50 (NCI-H460) | further results
4.51 | 5.95 | 4.36 | 5.28 |  |  |  | CC(C)(C)OC(=O)N[C@@H](CCCCCS)C(=O)NC1CCCC1 |  | inhibition (Histone deacetylase 2 [1]): inactive; inhibition (Histone deacetylase 1 [3]): inactive; inhibition (Histone deacetylase 3 [5]): inactive
4.85 | 5.03 |  |  | 4.77 |  |  | O=C1CCC[C@@H](C(=O)N[C@H](CCCCCS)C(=O)Nc2ccccc2)N1 |  | inhibition (Histone deacetylase 2 [1]): inactive; inhibition (Histone deacetylase 1 [3]): inactive; inhibition [6]: inactive; inhibition [8]: inactive
9.00 | 9.00 | 6.87 | 9.00 | 9.00 | 7.82 | 8.70 | Cc1cccc(NC(=O)[C@H](CCCCCS)NC(=O)[C@@H]2CCCC(=O)N2)c1 |  | 
8.30 | 8.52 | 6.69 | 8.22 | 8.15 | 7.15 | 7.96 | CN1C(=O)CCC[C@H]1C(=O)N[C@@H](CCCCCS)C(=O)Nc1ccccc1 |  | 
7.21 | 9.00 | 6.97 | 8.30 | 8.40 | 7.89 | 8.30 | Cc1cccc(NC(=O)[C@H](CCCCCS)NC(=O)[C@@H]2CCC(=O)N2)c1 |  | 
